Calls of active or inactive are those of the source. The rule behind the calls is not given here.

Test [1] concerns MDA-MB-231. In words: Antiproliferative activity against human MDA-MB-231 cells after 24 hrs by MTT assay. As to conditions: MDA-MB-231, 24 h. It counts as functional, cell-based. A general note: Formazan colour is commonly taken as a measure of viable cells.
Test [2] concerns the target Bromodomain-containing protein 4 (Homo sapiens, UniProt O60885). As to the kind of experiment: Inhibition of His/thioredoxin-tagged human recombinant BRD4 bromodomain-1 (43 to 166 residues) expressed in Escherichia coli BL21 Star (DE3) pre-incubated for 30 mins followed by biotinylated histone peptide H4 addition measured after 30 mins by AlphaScreen assay. (In Alpha technology, singlet oxygen from a donor bead excites a nearby acceptor bead.)

In test [3] the test system is MCF7. As to the kind of experiment: Antiproliferative activity against human MCF7 cells after 24 hrs by MTT assay. Type of test: functional, cell-based. As to conditions: MCF7, 24 h.
In test [4] the test system is MDA-MB-231. As to the kind of experiment: Induction of autophagy in human MDA-MB-231 cells assessed as downregulation of p62/SQSTM1 expression at […] by Western blot analysis. It counts as functional, cell-based.
For test [5], the system named is MCF7. In words: Induction of autophagy in GFP/mRFP treated human MCF7 cells assessed as induction of LC3 puncta at 150 uM by fluorescence microscopic analysis. Type of test: functional, cell-based. A digest of the protocol:
(§1)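 MCF-7 or MDA-MB-231 cells transfected with GFP/mRFP-LC3 plasmid, then treated with 150 µM for indicated times. GFP-LC3 puncta observed by fluorescence microscopy.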

For test [6], the system named is MCF7. As to the kind of experiment: Induction of autophagy in human MCF7 cells assessed as downregulation of p62/SQSTM1 expression at […] by Western blot analysis. Type of test: functional, cell-based. A general note: A western blot detects proteins with antibodies after separation by electrophoresis.
In test [7] the test system is MDA-MB-231. In words: Induction of autophagy in GFP/mRFP treated human MDA-MB-231 cells assessed as induction of LC3 puncta at 150 uM by fluorescence microscopic analysis. It counts as functional, cell-based. A digest of the protocol: as §1

For orientation: IC50 means the concentration that inhibits the measured activity by half. Consider `O=c1[nH]c(-c2ccccc2)nc2sc3c(c12)CCC3`, for which the IC50 in test [1] is greater than 30 µM; in test [2], greater than 10 µM; in test [3], greater than 30 µM.

For the compound `CN1CCc2c(sc3nc(-c4cccc(O)c4)[nH]c(=O)c23)C1`, the IC50 in test [1] was greater than 30 µM; in test [2], greater than 10 µM; in test [3], greater than 30 µM.

Consider `O=c1[nH]c(-c2ccc(Br)cc2)nc2sc3c(c12)CCCC3`, for which the IC50 is greater than 30 µM in test [1], greater than 10 µM in test [2] and greater than 30 µM in test [3].

As to `CC1CCc2c(sc3nc(-c4cccc(Br)c4)[nH]c(=O)c23)C1` (configuration not stated), the IC50 in test [1] was 16.3 µM; in test [2], 1.02 µM; in test [3] it was 2.69 µM.

Regarding `O=c1[nH]c(-c2cccc(Br)c2)nc2sc3c(c12)CCC3`, the 50% inhibitory concentration (IC50) in test [1] was greater than 30 µM; in test [2], greater than 10 µM; in test [3], greater than 30 µM.

On to `O=c1[nH]c(-c2ccc(O)cc2)nc2sc3c(c12)CCCC3`, for which the values for the IC50 in test [1], in test [2] and in test [3] were greater than 30 µM, 7.32 µM and 22.8 µM, respectively.

In the case of `Cc1cc(-c2nc3sc4c(c3c(=O)[nH]2)CCCCC4)cc(C)c1O`, the results for the IC50 in test [1], in test [2] and in test [3] were 8.31 µM, 0.49 µM and 2.81 µM, respectively.

As to `COc1cccc(-c2nc3sc4c(c3c(=O)[nH]2)CCCC4)c1`, the IC50 was greater than 30 µM in test [1], greater than 10 µM in test [2] and greater than 30 µM in test [3].

Consider `CC1CCc2c(sc3nc(-c4cccc(O)c4)[nH]c(=O)c23)C1` (configuration not stated), for which the results for the IC50 in test [1], in test [2] and in test [3] were greater than 30 µM, greater than 10 µM and greater than 30 µM, respectively.

As to `CC1CCc2c(sc3nc(-c4ccc(Br)cc4)[nH]c(=O)c23)C1` (configuration not stated), the IC50 was greater than 30 µM in test [1], greater than 10 µM in test [2] and greater than 30 µM in test [3].

For the compound `Oc1nc(-c2ccccc2)nc2sc3c(c12)CCCC3`, the figures for the IC50 in test [1], in test [2] and in test [3] were greater than 30 µM, greater than 10 µM and greater than 30 µM, respectively.

With `CCCc1cc2c(=O)[nH]c(-c3ccc(O)cc3)nc2s1`, the IC50 in test [1] is 28.4 µM; in test [2], 8.59 µM; in test [3] it was greater than 30 µM.

For the compound `O=c1[nH]c(-c2ccccc2)nc2sc3c(c12)CCN(Cc1ccccc1)C3`, the IC50 in test [1] was greater than 30 µM; in test [2], greater than 10 µM; in test [3] it was greater than 30 µM.

For `Cc1cc(-c2nc3sc4c(c3c(=O)[nH]2)CCN(Cc2ccccc2)C4)cc(C)c1O`, the values for the 50% inhibitory concentration (IC50) in test [1], in test [2] and in test [3] were greater than 30 µM, greater than 10 µM and greater than 30 µM, respectively.

As to `O=c1[nH]c(-c2ccc(C(F)(F)F)cc2)nc2sc3c(c12)CCC3`, the IC50 in test [1] came out at 14.7 µM; in test [2] it was 1.53 µM; in test [3], 8.39 µM.

In the case of `O=c1[nH]c(-c2ccc(Br)cc2)nc2sc3c(c12)CCC3`, the IC50 was greater than 30 µM in test [1], 8.94 µM in test [2] and 21.3 µM in test [3].

Turning to `CN1CCc2c(sc3nc(-c4ccc(C(F)(F)F)cc4)[nH]c(=O)c23)C1`, the IC50 is 22.2 µM in test [1], greater than 10 µM in test [2] and greater than 30 µM in test [3].

`O=c1[nH]c(-c2ccc(C(F)(F)F)cc2)nc2sc3c(c12)CCCCC3`: the IC50 in test [1] is greater than 30 µM; in test [2], greater than 10 µM; in test [3], greater than 30 µM.

Turning to `Cc1cc(-c2nc3sc4c(c3c(=O)[nH]2)CCCC4)cc(C)c1O`, the IC50 is 27.8 µM in test [1], 6.93 µM in test [2] and 24.9 µM in test [3].

With `O=c1[nH]c(-c2ccc(O)cc2)nc2sc3c(c12)CCCCC3`, the IC50 was determined as 3.29 µM in test [1], 0.56 µM in test [2] and 1.56 µM in test [3].

Turning to `COc1cccc(-c2nc3sc4c(c3c(=O)[nH]2)CCN(Cc2ccccc2)C4)c1`, the results for the IC50 in test [1], in test [2] and in test [3] were greater than 30 µM, greater than 10 µM and greater than 30 µM, respectively.

For `CN1CCc2c(sc3nc(-c4ccc(O)cc4)[nH]c(=O)c23)C1`, the IC50 was 8.29 µM in test [1], 0.72 µM in test [2] and 5.48 µM in test [3].

`CC1CCc2c(sc3nc(Cc4ccccc4)[nH]c(=O)c23)C1` (configuration not stated): the IC50 was greater than 30 µM in test [1], greater than 10 µM in test [2] and greater than 30 µM in test [3].

For `CC1CCc2c(sc3nc(-c4cc(F)c(F)c(F)c4)[nH]c(=O)c23)C1` (configuration not stated), the half-inhibitory concentration (IC50) in test [1] is greater than 30 µM; in test [2], greater than 10 µM; in test [3], greater than 30 µM.

`CC1CCc2c(sc3nc(-c4ccc(O)cc4)[nH]c(=O)c23)C1` (configuration not stated): the IC50 worked out at 22.9 µM in test [1], 4.31 µM in test [2] and 12.2 µM in test [3].

Turning to `CN1CCc2c(sc3nc(Cc4ccc(-c5ccccc5)cc4)[nH]c(=O)c23)C1`, the values for the IC50 in test [1], in test [2] and in test [3] were greater than 30 µM, greater than 10 µM and greater than 30 µM, respectively.

In the case of `COc1ccccc1-c1nc2sc3c(c2c(=O)[nH]1)CCC3`, the IC50 turned out to be 5.34 µM in test [1], 0.78 µM in test [2] and 2.22 µM in test [3].

`O=c1[nH]c(Cc2ccccc2)nc2sc3c(c12)CCC3`: the IC50 was greater than 30 µM in test [1], greater than 10 µM in test [2] and greater than 30 µM in test [3].

As to `COc1cccc(-c2nc(=O)c3c4c(sc3[nH]2)CC(C)CC4)c1` (configuration not stated), the IC50 in test [1] was greater than 30 µM; in test [2] it was greater than 10 µM; in test [3], greater than 30 µM.

With `O=c1[nH]c(-c2ccc(Br)cc2)nc2sc3c(c12)CCCCC3`, the IC50 was greater than 30 µM in test [1], greater than 10 µM in test [2] and greater than 30 µM in test [3].

For the compound `CCCc1cc2c(=O)[nH]c(-c3cccc(OC)c3)nc2s1`, the IC50 in test [1] is greater than 30 µM; in test [2], greater than 10 µM; in test [3], greater than 30 µM.

`CCCc1cc2c(=O)[nH]c(-c3cccc(Br)c3)nc2s1`: the IC50 in test [1] was greater than 30 µM; in test [2] it was greater than 10 µM; in test [3], greater than 30 µM.

Turning to `O=c1[nH]c(Cc2ccccc2)nc2sc3c(c12)CCCCC3`, the IC50 in test [1] came out at 5.8 µM; in test [2], 0.82 µM; in test [3], 4.5 µM.

In the case of `CN1CCc2c(sc3nc(-c4cccc(Br)c4)[nH]c(=O)c23)C1`, the IC50 is 8.31 µM in test [1], 1.04 µM in test [2] and 2.17 µM in test [3].

In the case of `CC1CCc2c(sc3nc(-c4ccccc4)[nH]c(=O)c23)C1` (configuration not stated), the IC50 in test [1] is greater than 30 µM; in test [2], greater than 10 µM; in test [3], greater than 30 µM.

On to `CC1CCc2c(sc3nc(Cc4ccc(-c5ccccc5)cc4)[nH]c(=O)c23)C1` (configuration not stated), for which the IC50 in test [1] is greater than 30 µM; in test [2] it was greater than 10 µM; in test [3], greater than 30 µM.

Turning to `O=c1[nH]c(Cc2ccc(-c3ccccc3)cc2)nc2sc3c(c12)CCCCC3`, the IC50 in test [1] was greater than 30 µM; in test [2] it was greater than 10 µM; in test [3], greater than 30 µM.

Take `O=c1[nH]c(-c2ccc(C(F)(F)F)cc2)nc2sc3c(c12)CCN(Cc1ccccc1)C3`: the figures for the IC50 in test [1], in test [2] and in test [3] were greater than 30 µM, greater than 10 µM and greater than 30 µM, respectively.

`COc1cc(OC)c2c(=O)[nH]c(-c3cc(C)c(OCCO)c(C)c3)nc2c1` [APABETALONE]: the IC50 in test [1] worked out at 155 µM; in test [3], 140 µM. Also, the result in test [4], in test [5], in test [6] and in test [7] was Active.

Turning to `Cc1cc(-c2nc3sc4c(c3c(=O)[nH]2)CCC(C)C4)cc(C)c1O` (configuration not stated), the IC50 is 9.42 µM in test [1], 3.24 µM in test [2] and 5.59 µM in test [3].

Regarding `O=c1[nH]c(-c2ccc(O)cc2)nc2sc3c(c12)CCN(Cc1ccccc1)C3`, the values for the IC50 in test [1], in test [2] and in test [3] were greater than 30 µM, 6.37 µM and 17 µM, respectively.

Take `O=c1[nH]c(-c2cccc(Br)c2)nc2sc3c(c12)CCCCC3`: the values for the IC50 in test [1], in test [2] and in test [3] were greater than 30 µM, 5.73 µM and 18.5 µM, respectively.

As to `Cc1sc2c(c1C)C(c1ccc(Cl)cc1)=N[C@@H](CC(=O)OC(C)(C)C)c1nnc(C)n1-2`, the IC50 in test [1] is 33 µM; in test [3], 28.8 µM.

As for `O=c1[nH]c(-c2ccc(F)cc2F)nc2sc3c(c12)CCCC3`, the IC50 is greater than 30 µM in test [1], greater than 10 µM in test [2] and greater than 30 µM in test [3].

Take `O=c1[nH]c(-c2ccc(C(F)(F)F)cc2)nc2sc3c(c12)CCCC3`: the IC50 in test [1] is greater than 30 µM; in test [2], greater than 10 µM; in test [3], 28.1 µM.

With `CCCc1cc2c(=O)[nH]c(Cc3ccc(-c4ccccc4)cc3)nc2s1`, the IC50 in test [1] was greater than 30 µM; in test [2] it was greater than 10 µM; in test [3], greater than 30 µM.

As to `Cc1cc(-c2nc3sc4c(c3c(=O)[nH]2)CCC4)cc(C)c1O`, the IC50 came out at 23.1 µM in test [1], 6.38 µM in test [2] and 18.5 µM in test [3].

In the case of `COc1ccccc1-c1nc2sc3c(c2c(=O)[nH]1)CCN(C)C3`, the IC50 in test [1] was found to be 8.19 µM; in test [2], 2.47 µM; in test [3], 5.6 µM.

As for `CC1CCc2c(sc3nc(-c4ccc(C(F)(F)F)cc4)[nH]c(=O)c23)C1` (configuration not stated), the IC50 is greater than 30 µM in test [1], greater than 10 µM in test [2] and greater than 30 µM in test [3].

For the compound `O=c1[nH]c(-c2cccc(O)c2)nc2sc3c(c12)CCCCC3`, the IC50 in test [1] is 17.4 µM; in test [2] it was 3.98 µM; in test [3], 13.2 µM.
